According to ChEMBL document CHEMBL1132602, “Identification of novel classes of protein kinase inhibitors using combinatorial peptide chemistry based on functional genomics knowledge” (J Med Chem, 1999):
Starred links: 1 amine or outer side, 2 acyl side, 3 side chain; linkers in the order of their positions; H or OH if unused. Non-standard residues stand in square brackets, D forms with d. Residues, ends and D or L forms follow the SMILES beside them. X1 = O=C(C1CCC(N[*:1])CC1)[*:2]

How the values were obtained:
[1] = target: CaM kinase II (Homo sapiens, UniProt Q13557+Q13555+Q13554+Q9UQM7); assay: Inhibitory activity against CaMPKII (Calcium/calmodulin-dependent protein kinase type II); format: protein assay
[2] = target: Myosin light chain kinase, smooth muscle (Gallus gallus, UniProt P11799); assay: Inhibitory activity against MLCK (smooth muscle myosin light chain kinase)
Myosin light chain kinase, smooth muscle, sequence (P11799 whole entry): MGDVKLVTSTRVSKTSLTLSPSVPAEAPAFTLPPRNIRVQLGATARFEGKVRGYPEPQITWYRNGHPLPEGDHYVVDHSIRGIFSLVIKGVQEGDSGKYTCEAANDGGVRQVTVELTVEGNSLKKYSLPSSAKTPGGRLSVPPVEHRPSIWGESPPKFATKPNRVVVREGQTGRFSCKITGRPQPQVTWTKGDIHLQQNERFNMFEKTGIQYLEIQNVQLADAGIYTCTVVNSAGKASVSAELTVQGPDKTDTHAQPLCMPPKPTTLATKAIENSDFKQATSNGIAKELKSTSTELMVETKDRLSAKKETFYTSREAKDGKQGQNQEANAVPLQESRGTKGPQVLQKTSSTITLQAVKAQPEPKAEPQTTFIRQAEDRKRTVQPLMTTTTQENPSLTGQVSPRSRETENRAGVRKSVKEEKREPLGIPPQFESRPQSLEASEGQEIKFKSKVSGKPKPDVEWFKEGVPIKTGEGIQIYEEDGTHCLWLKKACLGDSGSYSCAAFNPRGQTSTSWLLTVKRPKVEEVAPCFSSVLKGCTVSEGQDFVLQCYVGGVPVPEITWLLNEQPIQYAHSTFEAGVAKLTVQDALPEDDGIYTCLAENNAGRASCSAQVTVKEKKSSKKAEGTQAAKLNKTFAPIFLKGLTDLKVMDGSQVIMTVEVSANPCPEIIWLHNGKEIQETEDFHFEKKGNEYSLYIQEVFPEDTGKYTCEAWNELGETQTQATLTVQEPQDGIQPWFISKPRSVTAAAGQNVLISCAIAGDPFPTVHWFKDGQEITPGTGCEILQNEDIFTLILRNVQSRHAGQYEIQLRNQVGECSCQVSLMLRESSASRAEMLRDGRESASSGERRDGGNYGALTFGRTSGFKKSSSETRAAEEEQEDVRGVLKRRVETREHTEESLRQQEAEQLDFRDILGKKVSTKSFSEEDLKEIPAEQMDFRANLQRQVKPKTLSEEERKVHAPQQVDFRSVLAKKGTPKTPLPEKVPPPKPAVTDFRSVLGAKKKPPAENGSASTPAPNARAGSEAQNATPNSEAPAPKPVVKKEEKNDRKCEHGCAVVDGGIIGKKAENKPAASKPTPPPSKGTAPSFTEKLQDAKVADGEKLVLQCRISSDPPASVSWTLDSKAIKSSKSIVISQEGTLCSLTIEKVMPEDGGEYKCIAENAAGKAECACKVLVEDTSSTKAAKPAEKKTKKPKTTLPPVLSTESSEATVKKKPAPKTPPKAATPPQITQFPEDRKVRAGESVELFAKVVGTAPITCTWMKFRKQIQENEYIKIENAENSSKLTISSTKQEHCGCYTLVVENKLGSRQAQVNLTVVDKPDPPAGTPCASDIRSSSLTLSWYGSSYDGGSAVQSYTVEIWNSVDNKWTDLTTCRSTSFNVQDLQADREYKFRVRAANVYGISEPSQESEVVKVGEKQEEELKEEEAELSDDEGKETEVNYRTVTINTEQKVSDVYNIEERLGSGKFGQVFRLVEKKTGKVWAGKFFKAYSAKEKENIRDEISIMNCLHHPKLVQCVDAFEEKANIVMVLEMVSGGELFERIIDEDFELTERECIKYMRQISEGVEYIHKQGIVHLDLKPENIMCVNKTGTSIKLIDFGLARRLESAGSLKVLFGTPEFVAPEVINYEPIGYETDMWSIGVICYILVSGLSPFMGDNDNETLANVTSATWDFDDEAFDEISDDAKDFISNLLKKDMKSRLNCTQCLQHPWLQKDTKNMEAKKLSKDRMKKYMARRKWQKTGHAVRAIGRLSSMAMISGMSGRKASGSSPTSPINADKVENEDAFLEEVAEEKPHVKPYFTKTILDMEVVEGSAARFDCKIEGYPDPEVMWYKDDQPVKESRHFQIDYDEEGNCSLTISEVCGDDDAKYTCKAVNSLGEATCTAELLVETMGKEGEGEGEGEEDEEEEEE

[3] = Ratio of the inhibitory concentrations against CaMPKII and MLCK. IC50 (CaMPKII ) / IC50 (MLCK).
How it was run: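 Ratio of IC50 values from the two radiometric assays, both with 0.2 mM [γ-32P]ATP and 20 μM peptide substrate. CaMPKII was activated with 30 μM CaM and 2 mM CaCl2 and run 8 min. Chicken gizzard MLCK was activated with 1 μM CaM and 5 μM CaCl2 and run 20 min. Both at 25 °C, IC50 from 15–85% activity regression.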

IC50 [1] [nM]	IC50 [2] [nM]	Ratio [3]	Compound
> 200000	270	> 741	NCCCC[C@H](NC(=O)[C@H](CCCN=C(N)N)NC(=O)[C@H](CCCN=C(N)N)NC(=O)C1CCC(NC(=O)[C@H](CCCCN)NC(=O)[C@H](Cc2ccc(O)cc2)NC(=O)[C@H](CCCCN)NC(=O)[C@H](CCCCN)NC(=O)[C@@H](N)CCCN=C(N)N)CC1)C(N)=O (stereo not given in full) (H-RKKYK[X1]RRK-NH2)
57400	160	–	CC[C@H](C)[C@H](NC(=O)[C@H](CCCCN)NC(=O)[C@H](Cc1ccc(O)cc1)NC(=O)[C@H](CCCCN)NC(=O)[C@H](CCCCN)NC(=O)[C@@H](N)CCCNC(=N)N)C(=O)N[C@@H](CCCNC(=N)N)C(=O)N[C@@H](CCCNC(=N)N)C(=O)N[C@@H](CCCCN)C(N)=O
> 200000	110	> 1820	NCCCC[C@H](NC(=O)[C@H](CCCN=C(N)N)NC(=O)[C@H](CCCN=C(N)N)NC(=O)C1CCC(NC(=O)C2CCC(NC(=O)[C@H](Cc3ccc(O)cc3)NC(=O)[C@H](CCCCN)NC(=O)[C@H](CCCCN)NC(=O)[C@@H](N)CCCN=C(N)N)CC2)CC1)C(N)=O (stereo not given in full) (H-RKKY[X1][X1]RRK-NH2)
> 200000	–	> 1250	H-RKKYKMRRK-NH2 [listing 1 of 2 here]
> 200000	870	> 230	H-RKKYKERRK-NH2
–	150	–	H-RKKYKSRRK-NH2 [listing 1 of 2 here]
> 200000	1040	> 192	NCCCC[C@H](NC(=O)[C@H](CCCN=C(N)N)NC(=O)[C@H](CCCN=C(N)N)NC(=O)[C@H](Cc1ccc(O)cc1)NC(=O)[C@H](CCCCN)NC(=O)C1CCC(NC(=O)[C@H](CCCCN)NC(=O)[C@H](CCCCN)NC(=O)[C@@H](N)CCCN=C(N)N)CC1)C(N)=O (stereo not given in full) (H-RKK[X1]KYRRK-NH2)
> 200000	420	> 476	H-RKKYKARRK-NH2
> 200000	120	> 1670	H-RKKYKPRRK-NH2
> 200000	610	> 328	H-RKKYKDRRK-NH2
–	–	> 274	C[C@H](O)[C@H](NC(=O)[C@H](CCCCN)NC(=O)[C@H](Cc1ccc(O)cc1)NC(=O)[C@H](CCCCN)NC(=O)[C@H](CCCCN)NC(=O)[C@@H](N)CCCN=C(N)N)C(=O)N[C@@H](CCCN=C(N)N)C(=O)N[C@@H](CCCN=C(N)N)C(=O)N[C@@H](CCCCN)C(N)=O
> 200000	–	> 690	H-RKKYKNRRK-NH2 [listing 1 of 2 here]
–	–	359	CC[C@@H](C)[C@H](NC(=O)[C@H](CCCCN)NC(=O)[C@H](Cc1ccc(O)cc1)NC(=O)[C@H](CCCCN)NC(=O)[C@H](CCCCN)NC(=O)[C@@H](N)CCCN=C(N)N)C(=O)N[C@@H](CCCN=C(N)N)C(=O)N[C@@H](CCCN=C(N)N)C(=O)N[C@@H](CCCCN)C(N)=O
> 200000	730	–	C[C@@H](O)[C@H](NC(=O)[C@H](CCCCN)NC(=O)[C@H](Cc1ccc(O)cc1)NC(=O)[C@H](CCCCN)NC(=O)[C@H](CCCCN)NC(=O)[C@@H](N)CCCN=C(N)N)C(=O)N[C@@H](CCCN=C(N)N)C(=O)N[C@@H](CCCN=C(N)N)C(=O)N[C@@H](CCCCN)C(N)=O
> 200000	–	> 1330	H-RKKYKSRRK-NH2 [listing 2 of 2 here]
> 200000	50	> 4000	H-RKKYKYRRK-NH2
16200	290	56	H-RKKYKHRRK-NH2

IC50 [1] [nM]	IC50 [2] [nM]	Ratio [3]	Compound
–	20000	–	N=C(N)NCCC[C@H](NC(=O)C1CCC(NC(=O)C2CCC(NC(=O)C3CCC(NC(=O)[C@H](CCCCN)NC(=O)[C@H](CCCCN)NC(=O)[C@@H](N)CCCNC(=N)N)CC3)CC2)CC1)C(=O)N[C@@H](CCCNC(=N)N)C(=O)N[C@@H](CCCCN)C(N)=O (stereo not given in full) (H-RKK[X1][X1][X1]RRK-NH2)
–	360	–	H-RKKYKVRRK-NH2 [listing 1 of 2 here]
> 200000	–	> 556	H-RKKYKVRRK-NH2 [listing 2 of 2 here]
> 200000	–	> 67	NCCCC[C@H](NC(=O)[C@H](CCCN=C(N)N)NC(=O)[C@H](CCCN=C(N)N)NC(=O)[C@H](Cc1ccc(O)cc1)NC(=O)C1CCC(NC(=O)C2CCC(NC(=O)[C@H](CCCCN)NC(=O)[C@H](CCCCN)NC(=O)[C@@H](N)CCCN=C(N)N)CC2)CC1)C(N)=O (stereo not given in full) (H-RKK[X1][X1]YRRK-NH2)
132000	320	413	H-RKKYKLRRK-NH2
26700	200	134	H-RKKYKWRRK-NH2
–	160	–	H-RKKYKMRRK-NH2 [listing 2 of 2 here]
–	290	–	H-RKKYKNRRK-NH2 [listing 2 of 2 here]
–	310	–	H-RKKYKGRRK-NH2 [listing 1 of 2 here]
> 200000	40	> 5000	NCCCC[C@H](NC(=O)[C@H](CCCN=C(N)N)NC(=O)[C@H](CCCN=C(N)N)NC(=O)[C@H](Cc1ccc(O)cc1)NC(=O)C1CCC(NC(=O)[C@H](Cc2ccc(O)cc2)NC(=O)[C@H](CCCCN)NC(=O)[C@H](CCCCN)NC(=O)[C@@H](N)CCCN=C(N)N)CC1)C(N)=O (stereo not given in full) (H-RKKY[X1]YRRK-NH2)
> 200000	–	> 645	H-RKKYKGRRK-NH2 [listing 2 of 2 here]
> 200000	220	> 909	H-RKKYKKRRK-NH2
–	2970	–	N=C(N)NCCC[C@H](NC(=O)[C@H](CCCNC(=N)N)NC(=O)[C@H](Cc1ccc(O)cc1)NC(=O)C1CCC(NC(=O)C2CCC(NC(=O)[C@H](CCCCN)NC(=O)[C@H](CCCCN)NC(=O)[C@@H](N)CCCNC(=N)N)CC2)CC1)C(=O)N[C@@H](CCCCN)C(N)=O (stereo not given in full) (H-RKK[X1][X1]YRRK-NH2)
> 200000	20000	> 10	NCCCC[C@H](NC(=O)[C@H](CCCN=C(N)N)NC(=O)[C@H](CCCN=C(N)N)NC(=O)C1CCC(NC(=O)[C@H](CCCCN)NC(=O)C2CCC(NC(=O)[C@H](CCCCN)NC(=O)[C@H](CCCCN)NC(=O)[C@@H](N)CCCN=C(N)N)CC2)CC1)C(N)=O (stereo not given in full) (H-RKK[X1]K[X1]RRK-NH2)
> 200000	150	> 1330	H-RKKYKFRRK-NH2
> 200000	300	> 667	H-RKKYKQRRK-NH2
> 200000	–	> 10	NCCCC[C@H](NC(=O)[C@H](CCCN=C(N)N)NC(=O)[C@H](CCCN=C(N)N)NC(=O)C1CCC(NC(=O)C2CCC(NC(=O)C3CCC(NC(=O)[C@H](CCCCN)NC(=O)[C@H](CCCCN)NC(=O)[C@@H](N)CCCN=C(N)N)CC3)CC2)CC1)C(N)=O (stereo not given in full) (H-RKK[X1][X1][X1]RRK-NH2)
